For 37 sequences, Tm and folding enthalpy results are on record in the array DNA melting data of Ke et al. (doi:10.1101/2024.01.08.574731).

Data set [1] is described as follows: melting temperature; fluorescence melt of hairpins on a sequencing array, two-state fit, raised by 9.35 °C to match UV melts. Conditions: sodium 0.088 M. In outline: (§1)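 Melting temperature and folding enthalpy were derived from bootstrapped two-state fits. The fitted temperatures were raised by 9.35 °C to agree with UV melts, and four replicates were combined by inverse variance. The underlying data were Cy3 fluorescence images of library hairpins, with annealed Cy3 and quencher oligos, on a sequenced MiSeq flow cell in 50 mM Na-HEPES pH 8.0, 25 mM NaCl, taken in 2.5 °C steps up to 60 °C, normalised to pre-quench Cy3 and to control constructs.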

Data set [2] can be described thus: folding enthalpy; higher = less favourable; fluorescence melt of hairpins on a sequencing array, two-state fit. As to conditions: sodium 0.088 M. In outline:
as §1

In the case of GCCTACGGAAACGTGGGC (((.(((....))).))), the Tm in data set [1] was found to be 58.6 °C. For the same sequence, the folding enthalpy in data set [2] was -39.2 kcal/mol.
The matching figures for GCCTAGAAATAGGC (((((....))))): 49.8 °C and -29.2 kcal/mol.
Turning to GCCTAGACGAAAGTCGGC (((..(((....)))))), the Tm in data set [1] is 53.3 °C. In data set [2], the folding enthalpy is -21.6 kcal/mol.
GCCTAGCGAAAGCCCGGC (((..((....))..))): the Tm in data set [1] stood at 42.7 °C. Also, the folding enthalpy in data set [2] is -17.4 kcal/mol.
Take GCCTAGGGAAACCTAAGC ((.((((....)))).)): the Tm in data set [1] was 31.6 °C. Further, the folding enthalpy in data set [2] is -14.7 kcal/mol.
GCCTAGGGAAACCTAGAC (.(((((....))))).): the Tm in data set [1] is 35.4 °C. Also, in data set [2], the folding enthalpy was -19.6 kcal/mol.
Turning to GCCTATCGAAAGATGGGC (((.(((....))).))), the Tm in data set [1] amounted to 60.1 °C. Also, the folding enthalpy in data set [2] was -34.6 kcal/mol.
With GCCTATGAAAATAGGC ((((((....)))))), in data set [1], the Tm was 58.9 °C. For the same sequence, in data set [2], the folding enthalpy was -34 kcal/mol.
GCCTATGGAAACATAGGC (((((((....))))))): the Tm in data set [1] was determined as 66 °C. Also, the folding enthalpy in data set [2] was -33.8 kcal/mol.
For GCCTCACCGAAAGGTGGC (((..(((....)))))), in that order: 48.9 °C and -8.02 kcal/mol.
On to GCCTCAGCGAAAGCTGGC (((..(((....)))))), for which the Tm in data set [1] turned out to be 50.9 °C. In addition, in data set [2], the folding enthalpy is -8.88 kcal/mol.
Consider GCCTCAGGAAACCAAGGC ((((..(....)..)))), for which, in data set [1], the Tm was found to be 33.2 °C. Moreover, the folding enthalpy in data set [2] was -28.6 kcal/mol.
GCCTCAGGAAACCGAGGC (((((.(....).))))): the Tm in data set [1] came out at 53.5 °C. Moreover, the folding enthalpy in data set [2] is -45.1 kcal/mol.
With GCCTCCCCGAAAGGGGGC (((..(((....)))))), in data set [1], the Tm is 52.5 °C. Moreover, in data set [2], the folding enthalpy was -9.45 kcal/mol.
For GCCTCCCGAAAGGGCGGC (((.(((....))).))), the Tm in data set [1] was found to be 61.3 °C. Besides, the folding enthalpy in data set [2] is -34.4 kcal/mol.
Turning to GCCTCCGAAAGGAAGGC ((((((....))).))), the Tm in data set [1] is 62 °C. Moreover, the folding enthalpy in data set [2] was -31.9 kcal/mol.
As for GCCTCCGAAAGGACGGC ((((((....))).))), in data set [1], the Tm was 56.5 °C. For the same sequence, the folding enthalpy in data set [2] was -30.9 kcal/mol.
Consider GCCTCCGAAAGGAGAGGC ((((((....)))..))), for which, in data set [1], the Tm came to 54.8 °C. Besides, the folding enthalpy in data set [2] is -20.4 kcal/mol.
Consider GCCTCCGAAAGGATGGGC ((((((....)))..))), for which the Tm in data set [1] amounted to 50 °C. Besides, the folding enthalpy in data set [2] is -41.9 kcal/mol.
GCCTCCGAAAGGATTGGC ((((((....)))..))): the Tm in data set [1] was 47.4 °C. Also, the folding enthalpy in data set [2] is -19.7 kcal/mol.
Take GCCTCCGGAAACGGAGAC (.(((((....))))).): the Tm in data set [1] was found to be 47 °C. Moreover, the folding enthalpy in data set [2] was -15.8 kcal/mol.
In the case of GCCTCGCCGAAAGGCGGC (((..(((....)))))), in data set [1], the Tm came to 55.4 °C. Further, in data set [2], the folding enthalpy was -5.04 kcal/mol.
Regarding GCCTCGCGAAAGCAAAGC ((.(.((....)).).)), the Tm in data set [1] came out at 28.4 °C. Besides, the folding enthalpy in data set [2] is -9.86 kcal/mol.
Regarding GCCTCGCGAAAGCCAGGC ((((.((....)).)))), the Tm in data set [1] is 58.2 °C. In data set [2], the folding enthalpy was -23.5 kcal/mol.
As to GCCTCGCGAAAGCCTGGC (((..((....))..))), the Tm in data set [1] came to 46.5 °C. Moreover, the folding enthalpy in data set [2] is -22.9 kcal/mol.
For GCCTCGCGAAAGCGCCGC ((..(((....)))..)), in that order: 36.1 °C and -14.3 kcal/mol.
GCCTCGCGAAAGCGTAGC ((..(((....)))..)): in data set [1], the Tm came out at 44 °C. In addition, the folding enthalpy in data set [2] was -11.8 kcal/mol.
For GCCTCGCGAAAGCGTTGC ((..(((....)))..)), in that order: 39.9 °C and -15.7 kcal/mol.
Consider GCCTCGGGAAACCGAGAC (.(((((....))))).), for which the Tm in data set [1] is 46.2 °C. Besides, the folding enthalpy in data set [2] was -15.8 kcal/mol.
As for GCCTCTCCGAAAGGAGGC (((..(((....)))))), in data set [1], the Tm stood at 52.9 °C. For the same sequence, the folding enthalpy in data set [2] was -12.4 kcal/mol.
GCCTCTCGAAAGAGGGC (((.(((....)))))): in data set [1], the Tm came out at 54.4 °C. Moreover, the folding enthalpy in data set [2] was -30.6 kcal/mol.
Regarding GCCTCTCGAAAGAGGGGC (((.(((....))).))), the Tm in data set [1] was found to be 63.2 °C. In addition, the folding enthalpy in data set [2] is -34.1 kcal/mol.
On to GCCTGACCGAAAGGTGGC (((..(((....)))))), for which the Tm in data set [1] came out at 51.2 °C. Further, the folding enthalpy in data set [2] is -23.4 kcal/mol.
Take GCCTGACGAAAGTCCGGC (((.(((....))).))): the Tm in data set [1] was 56.7 °C. Moreover, in data set [2], the folding enthalpy was -41.4 kcal/mol.
GCCTGAGGAAACTCAGAC (.(((((....))))).): the Tm in data set [1] stood at 40.7 °C. The folding enthalpy in data set [2] is -16.7 kcal/mol.
With GCCTGATCGAAAGATGGC (((..(((....)))))), the Tm in data set [1] is 41.9 °C. Also, in data set [2], the folding enthalpy is -25.2 kcal/mol.
Regarding GCCTGCCGAAAGGCCGGC (((.(((....))).))), in data set [1], the Tm is 64.3 °C. For the same sequence, the folding enthalpy in data set [2] was -22.4 kcal/mol.
